{"source": "ChEMBL document CHEMBL4152206", "about": "“Design, synthesis, cytotoxicity and mechanism of novel dihydroartemisinin-coumarin hybrids as potential anti-cancer agents” (Eur J Med Chem, 2018)", "key": {"HT-29 [1]": {"system": "HT-29", "test": "Cytotoxicity against human HT-29 cells after 96 hrs under normoxic condition by MTT assay", "type": "functional, cell-based", "conditions": "Homo sapiens, HT-29, 96 h; read-out: IC50", "method_in_brief": "(§1)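 MTT viability assay in HT-29 (high CA IX) and MDA-MB-231 (normal CA IX) cells under normoxic and hypoxic conditions; IC50 values reported.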"}, "HT-29 [2]": {"system": "HT-29", "test": "Cell cycle arrest in human HT-29 cells assessed as accumulation at sub-G1 phase at 10 uM up to 48 hrs by RNase/propidium iodide staining-based flow cytometric analysis", "type": "functional", "method_in_brief": "(§2)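 HT-29 cells exposed to 10 µM for different times (up to 72 h); sub-G1 fraction measured by flow cytometry.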"}, "HT-29 [3]": {"system": "HT-29", "test": "Cell cycle arrest in human HT-29 cells assessed as accumulation at G0/G1 phase at 20 uM after 48 hrs by RNase/propidium iodide staining-based flow cytometric analysis (reference value: 70.48%)", "type": "functional"}, "HT-29 [4]": {"system": "HT-29", "test": "Cytotoxicity against human HT-29 cells after 96 hrs under hypoxic condition by MTT assay", "type": "functional, cell-based", "conditions": "Homo sapiens, HT-29, 96 h; read-out: IC50", "method_in_brief": "as §1"}, "HT-29 [5]": {"system": "HT-29", "test": "Induction of mitochondrial membrane potential loss in human HT-29 cells at 20 uM measured measured until 24 hrs by Rh123 dye-based flow cytometric analysis", "type": "functional, cell-based", "method_in_brief": "(§3)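 HT-29 cells exposed to 20 µM for different times, stained with Rh123 for 40 min, trypsinised (0.25%), washed three times in PBS; mitochondrial membrane potential read by flow cytometry.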"}, "MDA-MB-231 [6]": {"system": "MDA-MB-231", "test": "Cytotoxicity against human MDA-MB-231 cells after 96 hrs under hypoxic condition by MTT assay", "type": "functional, cell-based", "conditions": "Homo sapiens, MDA-MB-231, 96 h; read-out: IC50", "method_in_brief": "as §1"}, "[7]": {"target": "Carbonic anhydrase 9 (Homo sapiens) (UniProt Q16790)", "test": "Inhibition of carbonic anhydrase 9 in human HT-29 cells assessed as induction of cellular pH decrease at 10 uM after 24 hrs by BCECF-AM staining-based flow cytometric analysis", "type": "cell-based", "method_in_brief": "(§4)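 Intracellular pH in HT-29 cells exposed to 10 µM for 0, 3, 12 and 24 h: stained 40 min with BCECF-AM, trypsinised (0.25%), PBS-washed, fluorescence read by flow cytometry.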"}, "HT-29 [8]": {"system": "HT-29", "test": "Induction of morphological changes in human HT-29 cells assessed as reduction in cell volume after 96 hrs", "type": "functional, cell-based"}, "HT-29 [9]": {"system": "HT-29", "test": "Cell cycle arrest in human HT-29 cells assessed as accumulation at sub-G1 phase at 10 uM after 48 to 72 hrs by RNase/propidium iodide staining-based flow cytometric analysis", "type": "functional", "method_in_brief": "as §2"}, "HT-29 [10]": {"system": "HT-29", "test": "Cell cycle arrest in human HT-29 cells assessed as accumulation at G0/G1 phase at 5 uM after 48 hrs by RNase/propidium iodide staining-based flow cytometric analysis (reference value: 70.48%)", "type": "functional"}, "HT-29 [11]": {"system": "HT-29", "test": "Induction of morphological changes in human HT-29 cells assessed as reduction in cell number after 96 hrs", "type": "functional, cell-based"}, "HT-29 [12]": {"system": "HT-29", "test": "Antimigratory activity in human HT-29 cells after 72 hrs by wound healing assay", "type": "functional, cell-based", "method_in_brief": "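HT-29 cells plated 48 h before scratching; treated with 0, 0.31, 0.63, 1.25, 2.5 and 5 µM under normoxia; wound imaged by inverted microscope at 0 h and 72 h.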"}, "HT-29 [13]": {"system": "HT-29", "test": "Growth inhibition of human HT-29 cells pretreated with 5 to 40 uM liproxstatin-1 for 1 hr followed by 10 uM compound addition and measured after 48 hrs by MTT assay"}, "HT-29 [14]": {"system": "HT-29", "test": "Cell cycle arrest in human HT-29 cells assessed as accumulation at G0/G1 phase at 10 uM after 48 hrs by RNase/propidium iodide staining-based flow cytometric analysis (reference value: 70.48%)", "type": "functional"}, "HT-29 [15]": {"system": "HT-29", "test": "Cell cycle arrest in human HT-29 cells assessed as accumulation at sub-G1 phase at 10 uM by RNase/propidium iodide staining-based flow cytometric analysis", "type": "functional", "conditions": "TDE = time-dependent effect", "method_in_brief": "as §2"}, "HT-29 [16]": {"system": "HT-29", "test": "Induction of apoptosis in human HT-29 cells assessed as early apoptotic cells at 2.5 uM after 48 hrs by Annexin V-FITC/propidium iodide staining-based flow cytometric analysis (reference value: 0.07%)", "type": "functional"}, "HT-29 [17]": {"system": "HT-29", "test": "Growth inhibition of human HT-29 cells pretreated with 10 uM liproxstatin-1 for 1 hr followed by 10 uM compound addition and measured after 72 hrs by MTT assay", "type": "functional, cell-based"}, "HT-29 [18]": {"system": "HT-29", "test": "Cell cycle arrest in human HT-29 cells assessed as accumulation at G0/G1 phase at 2.5 uM after 48 hrs by RNase/propidium iodide staining-based flow cytometric analysis (reference value: 70.48%)", "type": "functional"}, "HT-29 [19]": {"system": "HT-29", "test": "Induction of mitochondrial membrane potential loss in human HT-29 cells at 20 uM measured after 3 hrs by Rh123 dye-based flow cytometric analysis", "type": "functional, cell-based", "method_in_brief": "as §3"}, "HT-29 [20]": {"system": "HT-29", "test": "Antimigratory activity in human HT-29 cells at 1.25 to 2.5 uM after 24 hrs by transwell assay", "type": "functional, cell-based"}, "MDA-MB-231 [21]": {"system": "MDA-MB-231", "test": "Cytotoxicity against human MDA-MB-231 cells after 96 hrs under normoxic condition by MTT assay", "type": "functional, cell-based", "conditions": "Homo sapiens, MDA-MB-231, 96 h; read-out: IC50", "method_in_brief": "as §1"}, "HT-29 [22]": {"system": "HT-29", "test": "Induction of apoptosis in human HT-29 cells assessed as early apoptotic cells at 5 uM after 48 hrs by Annexin V-FITC/propidium iodide staining-based flow cytometric analysis (reference value: 0.07%)", "type": "functional"}, "HT-29 [23]": {"system": "HT-29", "test": "Induction of ferroptosis in human HT-29 cells at 10 uM after 72 hrs by MTT assay", "type": "functional, cell-based"}, "[24]": {"target": "Carbonic anhydrase 9 (Homo sapiens) (UniProt Q16790)", "test": "Inhibition of carbonic anhydrase 9 in human HT-29 cells assessed as induction of cellular pH decrease at 10 uM after 3 to 12 hrs by BCECF-AM staining-based flow cytometric analysis", "type": "cell-based", "method_in_brief": "as §4"}, "HT-29 [25]": {"system": "HT-29", "test": "Induction of apoptosis in human HT-29 cells assessed as early apoptotic cells at 10 uM after 48 hrs by Annexin V-FITC/propidium iodide staining-based flow cytometric analysis (reference value: 0.07%)", "type": "functional"}}, "note": "Active and inactive are the calls of the source. The calls are words filed in the database; no cut-off is given here.", "data": [{"smiles": "Cc1c(Cl)c(=O)oc2cc(OCCn3cc(CO[C@H]4O[C@@H]5O[C@@]6(C)CC[C@H]7[C@H](C)CC[C@@H]([C@H]4C)[C@@]57OO6)nn3)ccc12", "values": [{"measurement": "IC50", "setting": "HT-29 [1]", "result": 1.88, "unit": "µM"}, {"measurement": "Activity", "setting": "HT-29 [2]", "result": "inactive"}, {"measurement": "Activity", "setting": "HT-29 [3]", "result": 82.22, "unit": "%"}, {"measurement": "IC50", "setting": "HT-29 [4]", "result": 0.17, "unit": "µM"}, {"measurement": "Activity", "setting": "HT-29 [5]", "result": "inactive"}, {"measurement": "IC50", "setting": "MDA-MB-231 [6]", "result": 7.51, "unit": "µM"}, {"measurement": "inhibition", "setting": "[7]", "result": "Active"}, {"measurement": "Activity", "setting": "HT-29 [8]", "result": "Dose-dependent effect"}, {"measurement": "Activity", "setting": "HT-29 [9]", "result": "<=60%"}, {"measurement": "Activity", "setting": "HT-29 [10]", "result": 76.53, "unit": "%"}, {"measurement": "Activity", "setting": "HT-29 [11]", "result": "Dose-dependent effect"}, {"measurement": "Activity", "setting": "HT-29 [12]", "result": "Dose-dependent effect"}, {"measurement": "growth inhibition (GI)", "setting": "HT-29 [13]", "result": "inactive"}, {"measurement": "Activity", "setting": "HT-29 [14]", "result": 75.45, "unit": "%"}, {"measurement": "Activity", "setting": "HT-29 [15]", "result": "Tde"}, {"measurement": "Activity", "setting": "HT-29 [16]", "result": 1.7, "unit": "%"}, {"measurement": "growth inhibition (GI)", "setting": "HT-29 [17]", "result": "inactive"}, {"measurement": "Activity", "setting": "HT-29 [18]", "result": 72.28, "unit": "%"}, {"measurement": "Activity", "setting": "HT-29 [19]", "result": "Active"}, {"measurement": "Activity", "setting": "HT-29 [20]", "result": "Active"}, {"measurement": "IC50", "setting": "MDA-MB-231 [21]", "result": 18.4, "unit": "µM"}, {"measurement": "Activity", "setting": "HT-29 [22]", "result": 4.8, "unit": "%"}, {"measurement": "Activity", "setting": "HT-29 [23]", "result": "Active"}, {"measurement": "inhibition", "setting": "[24]", "result": "Active"}, {"measurement": "Activity", "setting": "HT-29 [25]", "result": 14.9, "unit": "%"}]}]}
